EBI2 block – antagonists of human EBI2 receptor; P32249; EBI2 beta-arrestin recruitment, luminescence, 7a,25-OHC stimulated; inhibition, % at 5 µM; 360,000 compounds, 0.81% hits; AID 651636; in the data active = inhibition above about 38%;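 note: enzyme fragment complementation signal reports receptor beta-arrestin coupling in cells; 0% = agonist plus DMSO wells and 100% = wells without agonist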
Target sequence (P32249 whole entry, looked up, the tested form may be a part): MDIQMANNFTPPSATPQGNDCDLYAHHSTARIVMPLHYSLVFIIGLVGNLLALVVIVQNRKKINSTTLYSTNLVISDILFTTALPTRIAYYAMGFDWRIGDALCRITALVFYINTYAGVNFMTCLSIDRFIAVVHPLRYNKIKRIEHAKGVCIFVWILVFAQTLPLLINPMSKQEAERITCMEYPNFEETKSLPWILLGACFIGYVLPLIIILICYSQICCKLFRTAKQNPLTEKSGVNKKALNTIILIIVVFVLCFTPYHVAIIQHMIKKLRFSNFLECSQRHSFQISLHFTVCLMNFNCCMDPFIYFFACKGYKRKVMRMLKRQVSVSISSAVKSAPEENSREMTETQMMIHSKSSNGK
MC4R ag barr – activates human MC4R beta-arrestin recruitment | activation, % at 8.9 µM | 360,000 compounds, 0.98% hits | P32245 | U2OS MC4R beta-arrestin complementation, luminescence; percent of melanotan II response, DMSO zero | AID 540308;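 active = activation above a per-plate cutoff, the mean activation of sample wells on that plate plus 3 SD, cut at about 8% in these data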
Exocytosis inh – blocks lytic granule exocytosis; TALL-104 LAMP-1 surface exposure, flow cytometry; cells stimulated with thapsigargin and PMA; 360,000 compounds, 0.66% hits; inhibition, % at 10 µM;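 active = inhibition above about 55%, limit read from the data; inconclusive = no clear call, values can overlap the other calls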
Myeloid diff MLP – promotes myeloid progenitor differentiation | calls only at 10 µM | ER-HoxA9 myeloid progenitors, lysozyme-GFP differentiation, flow cytometry | 360,000 compounds, 1% hits;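 active = normalized GFP-positive differentiation at or above the plate's own cutoff, the solvent-only control mean plus 3 SD; inconclusive = no clear call, values can overlap the other calls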;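 note: cells exposed to compound for four days before flow analysis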
MC4R antag cAMP – human MC4R antagonism in cAMP assay; MC4R-expressing cells, MTII-stimulated cAMP, LANCE TR-FRET; inhibition, % at 6.5 µM; 360,000 compounds, 0.48% hits; AID 540295; P32245;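 active = inhibition above its plate's cutoff, the mean of tested wells on that plate plus 3 SD, cut at about 29% in these data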;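 note: 0% = Melanotan II alone and 100% = Melanotan II plus saturating MCL0020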
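system = U2OS cells with stable human MC4R expression | also added = Melanotan II challenge after compound preincubation | dosing = one concentration, 6.5 µM nominal | incubation = compound 30 min, challenge 1 h, detection 1 h | measured by = TR-FRET with Eu-cAMP and labeled anti-cAMP, 671 nm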
* = called active by the depositor; i = inactive; ? = inconclusive; nt = no result shown; + = active, no number. An excerpt weighted towards active compounds, which were near 3.7% of everything screened.

SMILES	EBI2 block	MC4R ag barr	Exocytosis inh	Myeloid diff MLP	MC4R antag cAMP
CCc1ccc(/C=C2\SC(=S)N(CCCC(=O)N3CCN(C)CC3)C2=O)cc1	2	0	72*	i	9
OCCNc1nc(-c2ccccc2)nc2c1oc1ccccc12	-3	-1	-14	i	-1
O=C(O)C1C2C=CC(O2)C1C(=O)Nc1ccccc1C(F)(F)F (stereo not drawn)	-2	1	83*	i	4
Cc1ccsc1C1CC(=O)Nc2ccccc2S1 (stereo not drawn)	0	-3	1	+	-4
Cc1cccc(Cc2nnc(CCC(=O)N3CCCCC3c3nccs3)o2)c1 (stereo not drawn)	7	-2	1	i	0
CN(C)S(=O)(=O)c1ccc2c(c1)/C(=C/c1cc3c([nH]1)CCCC3)C(=O)N2	49*	5	6	+	21
Cc1ccc(-c2ccc(/C=N/NC(N)=S)o2)cc1	11	-2	103*	i	3
Cc1cccc2c1cnn2C(=O)CCC(=O)NCC(C)c1ccccc1 (stereo not drawn)	-4	0	0	i	8
CC1(C)Nc2cccc3cccc(c23)N1	-14	-2	63*	?	-5
COc1ccc(-c2ccc3c(c2)S(=O)(=O)c2cccc(C(=O)N4CCN(C5CCCCC5)CC4)c2C3=O)cc1OC	-12	2	-4	+	11
O=C(NCCCc1ccccc1)c1cccc(NC(=O)C2CCCC2)c1	-7	0	-10	i	5
C/C(CCc1oc2c(Br)cc(Br)cc2c1-c1ccc(C)o1)=N\O	21	0	83*	i	6
COc1ccc2nc(N(CCN(C)C)C(=O)c3ccc4ccccc4c3)sc2c1	-4	2	11	i	2
CN(C(=O)c1ccc(NC(=O)Cc2ccc(NC(=O)C3CCN(C(=O)CCc4ccccc4)CC3)cc2)cc1)C1CCCC1	7	-1	2	+	7
Cc1cc(C)cc(Nc2nc(-c3ccc(S(=O)(=O)N4CCCC4)cc3)cs2)c1	39	-4	2	+	-4
Cc1ccccc1/C=N/Nc1ccnc2cc(Cl)ccc12	22	8.5*	76*	i	-2
CC[n+]1c(/C=C/C=C/N(C(C)=O)c2ccccc2)sc2ccccc21	11	-2	0	+	-8
CC(=O)Nc1cc(-c2ccccc2N(C)C)cn2c(-c3ccc(S(C)(=O)=O)cc3)cnc12	3	3	-2	i	14
O=C(O)C1CCCCN1S(=O)(=O)c1ccccc1 (stereo not drawn)	-1	1	-2	i	5
COc1ccc(/C=N/NC(=O)c2nc(Cl)c(Cl)c(N)c2Cl)cc1COc1ccc(F)cc1F	-2	11*	1	i	-8
Cc1cc(NC(=O)CSc2nc(-c3cccs3)cc(C(F)(F)F)n2)no1	-24	2	-2	+	-25
CCOc1ccccc1C(=O)N(Cc1ccccc1)Cc1cc2cc3c(cc2[nH]c1=O)OCCO3	10	-1	-4	+	-1
O=C(NC(c1ccc(F)cc1)c1ccc2ccccc2n1)C1CCN(CCOc2ccc(F)cc2)CC1 (stereo not drawn)	39	1	23	+	10
CCNc1ccc(S(=O)(=O)N(C)C)cc1NCC(=O)Nc1ccccc1Cl	-6	0	-2	i	5
Cc1ccc(Cl)cc1NC(=O)CC1NC2CCCCC2NC1=O (stereo not drawn)	-6	-1	-4	+	-1
SMILES	EBI2 block	MC4R ag barr	Exocytosis inh	Myeloid diff MLP	MC4R antag cAMP
Cc1cc(C)c(S(=O)(=O)/N=C2/C=C(SCC(=O)O)C(=O)c3ccccc32)cc1C	2	-3	79*	i	14
CC1(C(=O)NS(=O)(=O)c2ccc(Cl)cc2)CCN1C(=O)CCC1CCCC1 (stereo not drawn)	-4	-2	12	i	9
CC(=O)c1coc2ccc(OCC(=O)O)cc12	-2	3	-2	+	12
COc1ccc(C(C)(O)c2nc(-c3ccncc3)cs2)cc1 (stereo not drawn)	9	-1	1	+	-10
OC(c1cccc(CN2CCCCC2)c1)c1ncc(-c2cccc3ccccc23)[nH]1 (stereo not drawn)	-2	-1	-5	i	1
CC(C)n1c(SCC(=O)N2c3ccccc3Sc3ccccc32)nc2c1c(=O)n(C)c(=O)n2C	22	-1	3	+	-25
Cc1ccc(S(=O)(=O)N2CCOCC2)cc1C(=O)N1c2ccccc2Sc2ccccc21	8	-1	-1	i	-30
Cc1cc(C)cc(NC(=O)CN2CCC(NC(=O)c3ccccc3F)CC2)c1	-5	0	-6	i	7
CC1=NN(c2ccc(Br)cc2)C(=O)/C1=C/c1cccs1	57*	4	2	i	2
COC(=O)[C@@]12CCCCN1[C@H](c1ccc(-c3ccc(OC)cc3)cc1)[C@H]1C(=O)N(C)C(=O)[C@H]12	17	0	-2	+	9
COc1cccc(-c2cc(-c3cccnc3)nc(N)c2C#N)c1	6	1	-6	i	-1
COc1ccc(NC(=O)C2=CC(c3cccs3)=NS(=O)(=O)N2C)cc1	10	-2	-2	+	1
Cc1ccc(CNC(=O)c2cc3c(=O)n4ccccc4nc3n(Cc3ccco3)c2=N)cc1	10	-2	1	i	-46
O=C(O)c1ccccc1NS(=O)(=O)c1cccc(-n2sc3ccccc3c2=O)c1	96*	-1	22	i	-10
CC(C)(C)N(Cc1ccccc1)C(=O)COC(=O)c1ccc(S(=O)(=O)N2CCOCC2)cc1	2	-1	63*	i	14
Cc1ccc(OCC(=O)Nc2ccc(NC(=O)c3ccccc3)c(C)c2)cc1	1	4	2	i	10
CC(C)(C)n1nnnc1C(c1ccccc1)N1CCN(c2c(Cl)cncc2Cl)CC1 (stereo not drawn)	27	nt	0	i	nt
COc1ccc(NC(=O)CN(C)C(=O)CC2CCCC2)cc1	-12	2	-9	i	-2
CC1(c2ccccc2)NC(=O)N(CC(=O)Nc2ccccc2C(=O)NC2CC2)C1=O (stereo not drawn)	5	-1	-5	i	3
COc1c(F)cccc1C1=CC(=O)C[C@H](c2ccc(F)cc2)C1	10	3	-5	i	2
COc1ccc(CN(CCC(c2ccccc2)c2ccc(OC(C)C)cc2)C(=O)CCl)cc1OC (stereo not drawn)	34	21*	18	i	26
CCNC(=S)NNC(=O)CCc1nc2cc(Cl)ccc2n(Cc2ccccc2)c1=O	2	-1	8	+	5
CCCCNc1c(-c2ccc(-c3ccc(OC)cc3)c(OC)c2)nc2ccccn12	54*	5	-1	i	24
O=C(OCc1ccccc1)N1CCC2CC1c1ccc(-c3cccc(F)c3)cc12 (stereo not drawn)	4	nt	8	i	nt
